Experimental data taken from ChEMBL document CHEMBL4765302, “Design, synthesis and biological evaluation of novel histone deacetylase1/2 (HDAC1/2) and cyclin-dependent Kinase2 (CDK2) dual inhibitors against malignant cancer” (Eur J Med Chem, 2020).
Active and inactive are the calls of the source. No cut-off for these calls is given here.

What was measured:
[1] = biological target: Histone deacetylase 2 (Homo sapiens, UniProt Q92769); assay: Inhibition of recombinant human HDAC2 using FLUOR-DE-LYS-Green as substrate incubated for 10 mins followed by substrate addition and measured after 30 mins by fluorescence based assay
Chain of Histone deacetylase 2 (Q92769 whole entry): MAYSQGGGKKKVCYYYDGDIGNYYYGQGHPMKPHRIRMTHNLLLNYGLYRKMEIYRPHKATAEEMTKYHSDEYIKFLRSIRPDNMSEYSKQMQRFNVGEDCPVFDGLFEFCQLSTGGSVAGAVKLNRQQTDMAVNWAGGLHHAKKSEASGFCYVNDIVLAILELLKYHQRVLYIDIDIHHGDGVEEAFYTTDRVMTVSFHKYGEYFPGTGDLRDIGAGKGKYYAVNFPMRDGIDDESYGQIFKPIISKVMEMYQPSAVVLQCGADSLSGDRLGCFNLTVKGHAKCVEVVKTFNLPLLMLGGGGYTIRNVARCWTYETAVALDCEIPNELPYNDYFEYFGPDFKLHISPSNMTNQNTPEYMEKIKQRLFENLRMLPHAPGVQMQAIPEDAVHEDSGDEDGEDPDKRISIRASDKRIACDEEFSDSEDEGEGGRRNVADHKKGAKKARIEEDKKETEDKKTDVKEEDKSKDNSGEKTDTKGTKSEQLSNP
In short: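 IC50 values reported as means of at least two separate determinations, expressed as mean ±SD.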

[2] = system: NCI-H460; assay: Cytotoxicity against human NCI-H460 cells assessed as effect on cell morphology at 0.5 to 8 micromol incubated for 48 hrs by microscopic analysis; assay type: functional, cell-based; settings: dose 0.5-8 µmol
In short: (§1)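 Five cancer cell lines treated with compound or DMSO (0.1 %) for 48 h. Morphology inspected by light microscopy at 10× objective.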

[3] = system: A-375; assay: Cytotoxicity against human A-375 cells assessed as effect on cell morphology at 0.5 to 8 micromol incubated for 48 hrs by microscopic analysis; assay type: functional, cell-based; settings: dose 0.5-8 µmol; in short: as §1
[4] = system: HCT-116; assay: Cytotoxicity against human HCT-116 cells assessed as effect on cell morphology at 0.5 to 8 micromol incubated for 48 hrs by microscopic analysis; assay type: functional, cell-based; settings: dose 0.5-8 µmol; in short: as §1
[5] = system: A-375; assay: Induction of cell cycle arrest in human A-375 cells assessed as reduction in G0/G1 phase at 0.5 to 2 uM incubated for 24 hrs by PI staining based flow cytometry; assay type: functional; settings: dose 0.5-2 µM
In short: (§2)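 Treatment at 2, 1 and 0.5 μM for 24 h, alongside CS055 and roscovitine, against a DMSO (0.1 %) blank. Cells then stained with propidium iodide and analyzed by flow cytometry.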

[6] = system: HCT-116; assay: Induction of cell cycle arrest in human HCT-116 cells assessed as G2/M phase at 0.5 uM incubated for 24 hrs by PI staining based flow cytometry (reference value: 27.46 %); assay type: functional; in short: as §2
[7] = system: A-375; assay: Induction of apoptosis in human A-375 cells assessed as viable cells at 2 uM incubated for 48 hrs by annexin V-FITC and PI staining based flow cytometry (reference value: 96.3 %); assay type: functional; settings: read-out: Activity
[8] = system: A-375; assay: Induction of apoptosis in human A-375 cells assessed as late apoptotic cells at 1 uM incubated for 48 hrs by annexin V-FITC and PI staining based flow cytometry (reference value: 2.24 %); assay type: functional
[9] = system: A-375; assay: Induction of apoptosis in human A-375 cells assessed as necrotic cells at 1 uM incubated for 48 hrs by annexin V-FITC and PI staining based flow cytometry (reference value: 0.139 %); assay type: functional
[10] = system: A-375; assay: Induction of apoptosis in human A-375 cells assessed as necrotic cells at 0.5 uM incubated for 48 hrs by annexin V-FITC and PI staining based flow cytometry (reference value: 0.139 %); assay type: functional
[11] = system: HCT-116; assay: Induction of apoptosis in human HCT-116 cells assessed as early apoptotic cells at 2 uM incubated for 48 hrs by annexin V-FITC and PI staining based flow cytometry (reference value: 4.14 %); assay type: functional
[12] = system: HCT-116; assay: Induction of apoptosis in human HCT-116 cells assessed as viable cells at 1 uM incubated for 48 hrs by annexin V-FITC and PI staining based flow cytometry (reference value: 93.9 %); assay type: functional; settings: read-out: Activity
[13] = system: HCT-116; assay: Induction of apoptosis in human HCT-116 cells assessed as necrotic cells at 0.5 uM incubated for 48 hrs by annexin V-FITC and PI staining based flow cytometry (reference value: 0.124 %); assay type: functional
[14] = system: NCI-H460; assay: Induction of apoptosis in human NCI-H460 cells assessed as early apoptotic cells at 1 uM incubated for 48 hrs by annexin V-FITC and PI staining based flow cytometry (reference value: 2.88 %); assay type: functional
[15] = system: NCI-H460; assay: Induction of apoptosis in human NCI-H460 cells assessed as early apoptotic cells at 0.5 uM incubated for 48 hrs by annexin V-FITC and PI staining based flow cytometry (reference value: 2.88 %); assay type: functional
[16] = system: HeLa; assay: Induction of apoptosis in human HeLa cells assessed as viable cells at 2 uM incubated for 48 hrs by annexin V-FITC and PI staining based flow cytometry (reference value: 98.5 %); assay type: functional; settings: read-out: Activity
[17] = system: HeLa; assay: Induction of apoptosis in human HeLa cells assessed as late apoptotic cells at 2 uM incubated for 48 hrs by annexin V-FITC and PI staining based flow cytometry (reference value: 0.870 %); assay type: functional
[18] = system: HeLa; assay: Induction of apoptosis in human HeLa cells assessed as necrotic cells at 2 uM incubated for 48 hrs by annexin V-FITC and PI staining based flow cytometry (reference value: 0.124 %); assay type: functional
[19] = system: HeLa; assay: Induction of apoptosis in human HeLa cells assessed as viable cells at 1 uM incubated for 48 hrs by annexin V-FITC and PI staining based flow cytometry (reference value: 98.5 %); assay type: functional; settings: read-out: Activity
[20] = system: HeLa; assay: Induction of apoptosis in human HeLa cells assessed as necrotic cells at 1 uM incubated for 48 hrs by annexin V-FITC and PI staining based flow cytometry (reference value: 0.124 %); assay type: functional
[21] = system: HeLa; assay: Induction of apoptosis in human HeLa cells assessed as early apoptotic cells at 0.5 uM incubated for 48 hrs by annexin V-FITC and PI staining based flow cytometry (reference value: 0.528 %); assay type: functional
[22] = system: NCI-H460; assay: Induction of apoptosis in human NCI-H460 cells assessed as necrotic cells incubated for 48 hrs by annexin V-FITC and PI staining based flow cytometry; assay type: functional, cell-based; settings: dose 0.5-2 µM
[23] = system: A-375; assay: Induction of ROS accumulation in human A-375 cells at 1 uM incubated for 24 hrs by DCFH-DA staining based confocal microscopic analysis; assay type: functional, cell-based
In short: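 A375 cells treated at 1 µM or with DMSO blank for 24 h. Intracellular ROS detected with the fluorescent dye DCFH-DA.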

[24] = MRT (0 to t) in ICR mouse at 4 mg/kg, iv measured upto 24 hrs by LC-MS/MS analysis; assay type: ADME, organism-based; settings: in vivo
[25] = Clearance in ICR mouse at 4 mg/kg, iv measured upto 24 hrs by LC-MS/MS analysis; assay type: ADME, organism-based; settings: in vivo
In short: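 Male ICR mice (N=9). Single dose, either 4 mg/kg intravenous or 20 mg/kg intraperitoneal. Parameters derived: T1/2, Tmax, Cmax, AUC0-t, MRT0-t and CL, with F for the intraperitoneal arm.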

[26] = system: HCT-116; assay: Antitumor activity against human HCT-116 cells xenografted in Balb/c mouse assessed as tumor growth inhibition at 25 mg/kg, ip administered for 21 days and measured on day 21 relative to control; assay type: functional; settings: HCT-116, ip, 504 h, time 21 day, read-out: GI
In short: (§3)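 HCT116 xenografts in BALB/c nude mice. Dosing started when tumours reached 100–300 mm³: intraperitoneal injection once daily for 21 days at 25, 50 or 100 mg/kg, versus blank. Body weight monitored. Tumour growth inhibition computed against blank.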

[27] = system: HCT-116; assay: Antitumor activity against human HCT-116 cells xenografted in Balb/c mouse assessed as tumor growth inhibition at 50 mg/kg, ip administered for 21 days and measured on day 21 relative to control; assay type: functional; settings: HCT-116, ip, 504 h, time 21 day, read-out: GI; in short: as §3
[28] = system: A-375; assay: Induction of apoptosis in human A375 cells assessed as apoptosis rate at 2 uM incubated for 48 hrs by annexin V-FITC and PI staining based flow cytometry relative to control; assay type: functional
[29] = system: HeLa; assay: Induction of apoptosis in human HeLa cells assessed as apoptosis rate at 2 uM incubated for 48 hrs by annexin V-FITC and PI staining based flow cytometry relative to control; assay type: functional
[30] = Intraperitoneal bioavailability in ICR mouse at 20 mg/kg measured upto 24 hrs by LC-MS/MS analysis; settings: in vivo, ip

SMILES: Cc1ccc(Nc2nc(Cl)nc3c2ncn3Cc2ccc(C(=O)Nc3ccccc3N)cc2)cc1
- IC50 [1]: 23.1 nM
- Activity [2]: Active
- Activity [3]: Active
- Activity [4]: Active
- Activity [5]: Active
- Activity [6]: 76.99%
- viability at 2 µM [7]: 7.6%
- Activity [8]: 83.4%
- Activity [9]: 0.566%
- Activity [10]: 0.852%
- Activity [11]: 76.2%
- viability at 1 µM [12]: 13.3%
- Activity [13]: 1.37%
- Activity [14]: 18.6%
- Activity [15]: 6.74%
- viability at 2 µM [16]: 77.4%
- Activity [17]: 14.1%
- Activity [18]: 0.243%
- viability at 1 µM [19]: 85.2%
- Activity [20]: 0.363%
- Activity [21]: 4.36%
- Activity [22]: Dose-dependent effect
- Activity [23]: Active
- MRT last at 24 h [24]: 33.8 min
- clearance [25]: 23.3 mL/min/kg
- inhibition in vivo at 25 mg/kg [26]: 28%
- inhibition in vivo at 50 mg/kg [27]: 40%
- Activity [28]: 91.99%
- Activity [29]: 22.36%
- bioavailability [30]: 50.8%
